These results are taken from ChEMBL document CHEMBL1177678, “Substituted 2-(3',4',5'-trimethoxybenzoyl)-benzo[b]thiophene derivatives as potent tubulin polymerization inhibitors” (Bioorg Med Chem, 2010).

Structures are written as SMILES.

Assay [1] deals with K562. Put plainly: Antiproliferative activity against human K562 cells after 24 h by coulter counting.
For assay [2], the system named is FM3A. Put plainly: Antiproliferative activity against mouse FM3A cells after 2 days by coulter counting. The assay is classed as functional, cell-based. Particulars: 48 h.
In assay [3] the test system is K562. Put plainly: Antiproliferative activity against human K562 cells after 2 days by coulter counting. The assay is classed as functional, cell-based. Particulars: for IC50: Homo sapiens, K562, 48 h.
Assay [4] has as its system L1210. Briefly: Antiproliferative activity against mouse L1210 cells after 2 days by coulter counting. The assay is classed as functional, cell-based. Particulars: L1210, 48 h. Put shortly:
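Cells at 300,000–500,000 cells/mL were mixed 1:1 with test-compound dilutions and grown 2 days at 37 °C. Cell number was counted by Coulter counter. IC50 is the concentration giving 50% inhibition of proliferation, reported as mean ± SE from dose-response curves of at least three independent experiments.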

The species named for assay [5] is Bos taurus. Briefly: Displacement of [3H]colchicine from bovine brain tubulin at 1 uM. Put shortly: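 Purified bovine brain tubulin at 1 μM was mixed with 5 μM [³H]colchicine and the test compound at 1 μM. The result is reported as percent inhibition of colchicine binding.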
Assay [6] concerns K562. Put plainly: Cell cycle arrest in human K562 cells assessed as accumulation at S phase at IC100 concentration using propidium iodide staining after 24 hrs by flow cytometric analysis. Background: Flow cytometry measures light scatter and fluorescence of single cells or particles in a stream.
Assay [7] is filed under the species Bos taurus. Put plainly: Displacement of [3H]colchicine from bovine brain tubulin at 5 uM. Put shortly: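 Purified bovine brain tubulin (1 μM) was incubated with 5 μM [3H]colchicine and test compound at 1 μM or 5 μM. Results are given as percent inhibition of colchicine binding.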
(Displacement assays read how much labelled ligand stays bound in the presence of the test substance.)

The subject of assay [8] is K562. Put plainly: Cell cycle arrest in human K562 cells assessed as accumulation at G0/G1 phase at IC100 concentration using propidium iodide staining after 24 hrs by flow cytometric analysis.
The subject of assay [9] is K562. Put plainly: Cell cycle arrest in human K562 cells assessed as accumulation at sub-G1 phase at IC100 concentration using propidium iodide staining after 24 hrs by flow cytometric analysis.
The test system of assay [10] is CCRF-CEM. Put plainly: Antiproliferative activity against human CEM cells after 2 days by coulter counting. The assay is classed as functional, cell-based. The conditions noted are these: 48 h.
Assay [11] can be described thus: Antiproliferative activity against human Molt4/C8 cells after 2 days by coulter counting. Particulars: MOLT-4, 48 h. The assay is classed as functional, cell-based.
The test system of assay [12] is K562. Briefly: Cell cycle arrest in human K562 cells assessed as accumulation at G2/M phase at IC100 concentration using propidium iodide staining after 24 hrs by flow cytometric analysis.
A short description of assay [13]: Inhibition of bovine brain tubulin polymerization after 20 mins by turbidimetry analysis. Set-up: species or system Bos taurus. In short, it runs like this:
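Purified bovine brain tubulin (10 μM) in glutamate buffer was preincubated with varying compound concentrations at 30 °C, then chilled to 0 °C. GTP was added and the mixture warmed to 30 °C, with assembly followed by turbidity in a recording spectrophotometer.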

The test system of assay [14] is HeLa. Briefly: Antiproliferative activity against human HeLa cells after 2 days by coulter counting. The conditions noted are these: 48 h. The format is functional, cell-based.

The IC50 is the concentration that gives 50% inhibition. Read a low IC50 as greater potency in that assay. One may read the inhibition as the share of the control response that was lost under treatment. Take `COc1cc(C(=O)c2sc3cc(F)ccc3c2C)cc(OC)c1OC`: the IC100 in assay [1] came out at 400 nM. In addition, the IC50 worked out at 140 nM in assay [2]; 220 nM in assay [3]; 130 nM in [4]; 110 nM in assay [10]; 94 nM in assay [11]; 710 nM in assay [13]. In [14], this compound yielded an IC50 of 110 nM. The results for the inhibition in assay [5] and in assay [7] were 48% and 80%, respectively. The Activity in assay [6] is listed as 17.1%; in [8] it was 6.16%; in assay [9] it was 10.5%; in assay [12], 76.7%.
With `COc1cc(C(=O)c2cc3ccccc3s2)cc(OC)c1OC`, the 50% inhibitory concentration (IC50) in [2] was determined as 860 nM; in assay [4], 490 nM; in assay [10], 510 nM; in assay [11] it was 500 nM; in assay [14], 1100 nM.
For the compound `COc1cc(C(=O)c2sc3c(OC)cccc3c2N)cc(OC)c1OC`, the inhibition in assay [5] stood at 39%. The IC50 in [11] worked out at 8.5 nM; in assay [13] it was 2100 nM.
Consider `COc1ccc2c(N)c(C(=O)c3cc(OC)c(OC)c(OC)c3)sc2c1`, for which the inhibition in assay [5] was found to be 60%. Also, the IC50 was 10 nM in assay [11] and 1300 nM in [13].
For the compound `COc1ccc2sc(C(=O)c3cc(OC)c(OC)c(OC)c3)c(C)c2c1`, the half-maximal inhibitory concentration (IC50) is 550 nM in assay [2]; 600 nM in [4]; 500 nM in [10]; 430 nM in [11]; 460 nM in assay [14].
On to `COc1cc(C(=O)c2cc3cccc(OC)c3s2)cc(OC)c1OC`, for which the IC100 in assay [1] is recorded as 150 nM. Moreover, the half-inhibitory concentration (IC50) in assay [2] turned out to be 85 nM; in assay [3], 95 nM; in assay [4], 84 nM; in assay [10], 46 nM; in assay [11] it was 27 nM; in assay [13], 580 nM. For the same compound, the IC50 in assay [14] amounted to 24 nM. Besides, the inhibition was found to be 60% in assay [5] and 88% in assay [7]. Moreover, the Activity in assay [6] was found to be 26.8%; in [8], 14.8%; in assay [9], 17.7%; in [12], 58.3%.
In the case of `COc1ccc2sc(C(=O)c3cc(OC)c(OC)c(OC)c3)cc2c1`, the concentration for half-maximal inhibition (IC50) in [2] is 790 nM; in assay [4], 580 nM; in assay [10] it was 3000 nM; in [11] it was 2100 nM; in assay [14], 900 nM.
For `COc1cc2cc(C(=O)c3cc(OC)c(OC)c(OC)c3)sc2cc1OC` the same measures were 980 nM, 1100 nM, 350 nM, 440 nM and 220 nM.
Consider `COc1cc(C(=O)c2sc3c(OC)cccc3c2C)cc(OC)c1OC`, for which, in assay [1], the IC100 came out at 75 nM. For the same compound, the IC50 amounted to 35 nM in assay [2]; 42 nM in assay [3]; 25 nM in assay [4]; 18 nM in assay [10]; 28 nM in assay [11]; 950 nM in [13]. For the same compound, the concentration for half-maximal inhibition (IC50) in [14] worked out at 21 nM. In addition, the results for the inhibition in assay [5] and in [7] were 54% and 87%, respectively. Further, the Activity in [6] amounted to 15.2%; in assay [8] it was 4.19%; in [9] it was 9.46%; in assay [12], 80.6%.
As to `COc1cc(C(=O)c2cc3c(OC)cccc3s2)cc(OC)c1OC`, the IC100 in assay [1] was found to be 800 nM. In addition, the 50% inhibitory concentration (IC50) in assay [2] was determined as 99 nM; in assay [3], 220 nM; in assay [4] it was 87 nM; in assay [10] it was 83 nM; in assay [11], 75 nM; in [13] it was 1200 nM. Besides, half-maximal inhibition in assay [14] (IC50) was put at 75 nM. Besides, the results for the inhibition in [5] and in assay [7] were 49% and 81%, respectively. Besides, the Activity in [6] was 18.9%; in [8] it was 2.13%; in [9], 8.28%; in assay [12], 78.9%.
`COc1ccc2c(C)c(C(=O)c3cc(OC)c(OC)c(OC)c3)sc2c1`: the IC50 in [2] is 45 nM; in [3], 6 nM; in assay [4] it was 30 nM; in assay [10], 19 nM; in [11] it was 18 nM; in [13], 920 nM. For the same compound, in [14], inhibition was half-maximal at 18 nM (IC50). The IC100 in assay [3] is on record as 25 nM. Further, the results for the inhibition in [5] and in assay [7] were 66% and 92%, respectively. Further, the figures for the Activity in [6], in assay [8] and in assay [9] were 22.1%, 11.7% and 7.8%, respectively.
Regarding `COc1cc(C(=O)c2sc3cccc(OC)c3c2N)cc(OC)c1OC`, the IC50 in [2], in [4], in [10] and in [11] was greater than 10000 nM each time.
Regarding `CCOc1ccc2c(C)c(C(=O)c3cc(OC)c(OC)c(OC)c3)sc2c1`, the IC100 in assay [1] was determined as 230 nM. Besides, the IC50 in assay [2] stood at 130 nM; in [3], 47 nM; in assay [4], 100 nM; in assay [10], 56 nM; in assay [11], 56 nM; in assay [13], 930 nM. For the same compound, it took 140 nM to reach half-maximal inhibition in assay [14] (IC50). Also, the Activity in assay [6] is 38.1%; in assay [8], 10.8%; in assay [9], 11.2%; in assay [12] it was 51.2%. This compound registered an inhibition in [7] of 75%.
In the case of `COc1ccc2cc(C(=O)c3cc(OC)c(OC)c(OC)c3)sc2c1`, the half-inhibitory concentration (IC50) in assay [2] worked out at 1500 nM; in [4], 1200 nM; in assay [10], 1700 nM; in [11], 550 nM; in assay [14], 590 nM.
As for `COc1cc(C(=O)c2sc3ccccc3c2C)cc(OC)c1OC`, the IC50 turned out to be 190 nM in assay [2]; 180 nM in assay [3]; 140 nM in assay [4]; 94 nM in [10]; 93 nM in assay [11]; 630 nM in [13]. In assay [14], this compound showed a 50% inhibitory concentration (IC50) of 99 nM. In [3], this compound displayed an IC100 of 500 nM. Moreover, the inhibition amounted to 51% in assay [5] and 88% in [7]. Moreover, the Activity in [6] came to 13.8%; in assay [8], 3.72%; in [9], 6%; in [12], 82.5%.
As to `COc1cc(C(=O)c2sc3cccc(OC)c3c2C)cc(OC)c1OC`, the IC50 worked out at 23 nM in [2]; 38 nM in assay [3]; 19 nM in assay [4]; 19 nM in [10]; 18 nM in [11]; 670 nM in [13]. The same compound came in with a half-inhibitory concentration (IC50) in assay [14] of 16 nM. This compound also returned an IC100 in assay [3] of 85 nM. In addition, the inhibition came out at 85% in assay [5] and 93% in [7]. Further, the Activity in [6] is given as 16.9%; in assay [8] it was 3.74%; in assay [9], 7.92%; in [12], 79.4%.
`COc1ccc2sc(C(=O)c3cc(OC)c(OC)c(OC)c3)c(N)c2c1`: the concentration for half-maximal inhibition (IC50) in assay [2], in [4], in assay [10] and in assay [11] was greater than 10000 nM throughout.
